According to ChEMBL document CHEMBL1134143, “Studies towards the next generation of antidepressants. Part 1: Indolylcyclohexylamines as potent serotonin reuptake inhibitors” (Bioorg Med Chem Lett, 2001):
pKi: −log10 of the molar value.

How the values were obtained:
[1] = biological target: T1, 5-hydroxytryptamine receptor 1A (Homo sapiens) (UniProt P08908); test: Binding affinity for 5-hydroxytryptamine 1A receptor was determined by incubating human 5-hydroxytryptamine 1A receptor transfected CHO cells with [3H]8-OH-DPAT; format: cell-based; design: concentration or dose not given beside the values; details: concentration not given here
T1 sequence (whole entry): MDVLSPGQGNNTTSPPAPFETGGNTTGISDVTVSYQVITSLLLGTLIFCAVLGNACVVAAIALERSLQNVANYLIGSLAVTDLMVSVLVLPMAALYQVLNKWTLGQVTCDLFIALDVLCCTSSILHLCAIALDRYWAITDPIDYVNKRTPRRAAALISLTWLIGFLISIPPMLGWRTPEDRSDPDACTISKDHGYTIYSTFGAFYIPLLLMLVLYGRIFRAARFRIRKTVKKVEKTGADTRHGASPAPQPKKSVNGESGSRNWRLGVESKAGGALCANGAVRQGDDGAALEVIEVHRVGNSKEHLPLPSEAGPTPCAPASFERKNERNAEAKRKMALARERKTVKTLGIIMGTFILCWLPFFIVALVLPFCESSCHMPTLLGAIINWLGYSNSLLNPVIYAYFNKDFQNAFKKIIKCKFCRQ
Outline: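 Displacement of [3H]-8-OH-DPAT binding in CHO cells transfected with human 5-HT1A receptors. Test compound at six concentrations, triplicate wells per experiment. IC50 converted to Ki (Cheng–Prusoff) and reported as the mean of 2–3 independent experiments.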

[2] = biological target: Adrenergic receptor alpha-1 (Rattus norvegicus) (UniProt P15823+P23944+P43140); test: In vitro inhibition of [3H]prazosin binding to rat Alpha-1 adrenergic receptors on cortical membranes at 1 uM.; format: cell membranes; details: Membrane
[3] = biological target: Sodium-dependent serotonin transporter (Rattus norvegicus, UniProt P31652); test: In vitro for its binding affinity for serotonin transporter RB5-HT-T in rat cortical membranes; format: cell membranes
Sequence of Sodium-dependent serotonin transporter (P31652 whole entry): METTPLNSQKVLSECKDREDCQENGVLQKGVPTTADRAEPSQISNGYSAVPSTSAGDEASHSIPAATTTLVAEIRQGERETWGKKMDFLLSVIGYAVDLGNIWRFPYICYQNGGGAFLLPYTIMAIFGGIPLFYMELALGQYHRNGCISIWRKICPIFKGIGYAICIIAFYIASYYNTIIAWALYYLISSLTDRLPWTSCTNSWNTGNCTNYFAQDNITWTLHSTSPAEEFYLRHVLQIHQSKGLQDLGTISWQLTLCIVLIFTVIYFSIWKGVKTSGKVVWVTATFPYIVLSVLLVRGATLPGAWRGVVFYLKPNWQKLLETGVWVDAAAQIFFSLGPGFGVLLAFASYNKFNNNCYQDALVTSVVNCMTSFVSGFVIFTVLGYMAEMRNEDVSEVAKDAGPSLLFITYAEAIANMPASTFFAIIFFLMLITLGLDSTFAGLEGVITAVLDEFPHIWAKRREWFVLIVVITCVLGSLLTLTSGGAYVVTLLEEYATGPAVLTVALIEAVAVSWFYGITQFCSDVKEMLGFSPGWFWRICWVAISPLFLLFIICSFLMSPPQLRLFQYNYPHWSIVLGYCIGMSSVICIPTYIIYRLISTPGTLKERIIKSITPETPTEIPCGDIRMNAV
Outline: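 Serotonin transporter affinity (RB5-HT-T). Compound tested at six concentrations in triplicate. Ki calculated from IC50 by Cheng–Prusoff and given as the mean of 2–3 experiments.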

[4] = biological target: T2, Adrenergic receptor alpha-1 (Rattus norvegicus, UniProt P15823+P23944+P43140); test: Binding affinity at Alpha-1 adrenergic receptors on rat cortical membranes by [3H]prazosin displacement.
T2 sequence (P15823 whole entry): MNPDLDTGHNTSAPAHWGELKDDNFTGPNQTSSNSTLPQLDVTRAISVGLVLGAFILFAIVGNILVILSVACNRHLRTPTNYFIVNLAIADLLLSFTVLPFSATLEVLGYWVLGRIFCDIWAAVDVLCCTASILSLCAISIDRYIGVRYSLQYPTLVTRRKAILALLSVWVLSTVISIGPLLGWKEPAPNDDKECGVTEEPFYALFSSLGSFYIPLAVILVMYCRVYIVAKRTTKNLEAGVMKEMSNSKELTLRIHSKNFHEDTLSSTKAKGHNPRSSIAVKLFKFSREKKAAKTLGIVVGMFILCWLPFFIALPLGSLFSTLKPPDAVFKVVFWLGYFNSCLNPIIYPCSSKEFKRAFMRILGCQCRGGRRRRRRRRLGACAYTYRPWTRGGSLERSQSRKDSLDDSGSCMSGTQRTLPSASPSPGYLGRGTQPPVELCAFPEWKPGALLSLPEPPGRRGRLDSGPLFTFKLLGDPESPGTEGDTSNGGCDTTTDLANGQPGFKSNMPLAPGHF
T2 sequence (P23944 whole entry): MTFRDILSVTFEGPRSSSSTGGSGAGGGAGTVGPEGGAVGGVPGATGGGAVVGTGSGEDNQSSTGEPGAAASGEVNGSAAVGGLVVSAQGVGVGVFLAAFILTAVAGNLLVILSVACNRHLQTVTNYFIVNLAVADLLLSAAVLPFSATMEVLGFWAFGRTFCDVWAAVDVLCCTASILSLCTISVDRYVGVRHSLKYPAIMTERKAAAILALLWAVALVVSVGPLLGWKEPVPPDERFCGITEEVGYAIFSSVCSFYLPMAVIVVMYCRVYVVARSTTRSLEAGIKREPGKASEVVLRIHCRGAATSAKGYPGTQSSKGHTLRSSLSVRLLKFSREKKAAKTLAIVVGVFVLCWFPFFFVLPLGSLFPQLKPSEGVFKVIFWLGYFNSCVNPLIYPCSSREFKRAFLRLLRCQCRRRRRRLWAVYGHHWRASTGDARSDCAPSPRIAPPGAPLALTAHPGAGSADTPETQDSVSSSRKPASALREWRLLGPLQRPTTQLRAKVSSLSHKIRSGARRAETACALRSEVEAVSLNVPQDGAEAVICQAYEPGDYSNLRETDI
T2 sequence (P43140 whole entry): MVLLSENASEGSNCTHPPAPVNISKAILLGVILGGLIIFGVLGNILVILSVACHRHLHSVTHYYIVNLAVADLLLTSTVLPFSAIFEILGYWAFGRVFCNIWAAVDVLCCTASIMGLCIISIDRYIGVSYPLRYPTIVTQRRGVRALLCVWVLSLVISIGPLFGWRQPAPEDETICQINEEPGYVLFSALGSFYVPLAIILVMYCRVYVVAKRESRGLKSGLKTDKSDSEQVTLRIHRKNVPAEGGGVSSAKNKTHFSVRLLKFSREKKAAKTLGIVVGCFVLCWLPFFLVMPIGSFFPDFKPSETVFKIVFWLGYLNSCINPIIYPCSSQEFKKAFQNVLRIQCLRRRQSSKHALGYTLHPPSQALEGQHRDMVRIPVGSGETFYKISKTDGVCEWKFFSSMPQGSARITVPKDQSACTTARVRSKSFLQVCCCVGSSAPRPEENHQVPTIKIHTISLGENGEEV
Outline: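 Rat cortical membranes incubated with [3H]-prazosin and test compound. Six concentrations per experiment, each run in triplicate; Ki derived from IC50 by the Cheng–Prusoff method and given as the mean of 2–3 experiments.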

inhibition [1]	inhibition [2]	pKi [3]	SMILES	Ki [4]
0%	10%	6.75	N#Cc1ccc2[nH]cc(C3=CCC(N4CCCCC4)CC3)c2c1 (configuration not stated)	
11%	8%	7.80	Fc1ccc2[nH]cc([C@H]3CC[C@H](NCc4ccccc4)CC3)c2c1	
			COc1ccc2c(c1)CCN(CCCc1c[nH]c3ccc(F)cc13)C2	58 nM
15%	17%	8.12	N#Cc1ccc2[nH]cc([C@H]3CC[C@@H](NCc4ccccc4)CC3)c2c1	
0%	56%	8.70	N#Cc1ccc2[nH]cc([C@H]3CC[C@H](NCCc4ccccc4)CC3)c2c1	
87%	27%	8.50	N#Cc1ccc2[nH]cc(C3=CCC(NCc4ccccc4)CC3)c2c1 (configuration not stated)	
0%	21%	6.07	c1ccc(CN[C@H]2CC[C@@H](c3c[nH]c4ccccc43)CC2)cc1	
41%	32%	8.81	N#Cc1ccc2[nH]cc(C3=CCC(NCCc4ccccc4)CC3)c2c1 (configuration not stated)	
3%	9%	7.68	Fc1ccc2[nH]cc([C@H]3CC[C@@H](NCc4ccccc4)CC3)c2c1	
37%	28%	7.60	N#Cc1ccc2[nH]cc([C@H]3CC[C@H](NCc4ccccc4)CC3)c2c1	
0%	3%	7.66	N#Cc1ccc2[nH]cc([C@H]3CC[C@@H](N4CCCCC4)CC3)c2c1	
32%	64%	6.97	c1ccc(CN[C@H]2CC[C@H](c3c[nH]c4ccccc43)CC2)cc1	
0%	14%	6.82	N#Cc1ccc2[nH]cc([C@H]3CC[C@H](N4CCCCC4)CC3)c2c1	
0%	40%	8.12	N#Cc1ccc2[nH]cc([C@H]3CC[C@@H](NCCc4ccccc4)CC3)c2c1	
48%			Fc1ccc2[nH]cc(CCCN3CCc4ccccc4C3)c2c1	

SMILES	inhibition [1]	inhibition [2]	pKi [3]	Ki [4]
COc1ccc2c(c1)CCN([C@H]1CC[C@H](c3c[nH]c4ccc(C#N)cc43)CC1)C2	74%		8.10	228 nM
COc1ccc2c(c1)CN([C@H]1CC[C@H](c3c[nH]c4ccc(C#N)cc43)CC1)CC2	48%		7.92	113 nM
COc1ccc2c(c1)CN([C@H]1CC[C@@H](c3c[nH]c4ccc(C#N)cc43)CC1)CC2	26%	11%	9.10	
COc1cccc2c1CCN([C@H]1CC[C@@H](c3c[nH]c4ccc(C#N)cc43)CC1)C2	7%		9.21	
COc1cccc2c1CCN([C@H]1CC[C@H](c3c[nH]c4ccc(C#N)cc43)CC1)C2	47%		7.92	
COc1cccc2c1CN([C@H]1CC[C@H](c3c[nH]c4ccc(C#N)cc43)CC1)CC2	46%		8.12	
N#Cc1ccc2[nH]cc([C@H]3CC[C@H](N4CCc5ccccc5C4)CC3)c2c1	10%		8.00	88 nM
COc1ccc2c(c1)CCN([C@H]1CC[C@@H](c3c[nH]c4ccc(C#N)cc43)CC1)C2	21%	11%	10.00	
N#Cc1ccc2[nH]cc([C@H]3CC[C@@H](N4CCc5ccccc5C4)CC3)c2c1	0%		8.91	337 nM
COc1cccc2c1CN([C@H]1CC[C@@H](c3c[nH]c4ccc(C#N)cc43)CC1)CC2	14%		9.00	
